{"source": "paper PMC9218293", "about": "(Molecular Therapy Oncolytics, 2022)", "key": {"[1]": {"test_system": "YUMM1.7P cells", "assay": "WST-8 cell viability assay", "type": "cell-based", "conditions": "Mus musculus, read-out: IC50 value of vemurafenib for YUMM1.7P cells", "outline": "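Parental mouse melanoma YUMM1.7 cells (BRAF V600E) were grown in DMEM/F12 with 10% fetal bovine serum and 1% penicillin/streptomycin at 37°C, humidified 5% CO₂.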"}, "[2]": {"test_system": "YUMM1.7R cells", "assay": "WST-8 cell viability assay", "type": "cell-based", "conditions": "Mus musculus", "outline": "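Resistant YUMM1.7R cells were derived by exposing parental YUMM1.7 cells to vemurafenib for 8–10 weeks, with the concentration escalated from a low (condition 1) or medium (condition 2) start. They were then kept under continuous 5 μM vemurafenib in DMEM/F12 with 10% fetal bovine serum and 1% penicillin/streptomycin at 37°C, 5% CO₂.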"}, "[3]": {"test_system": "P-ERK1/2 (Thr202/Tyr204) in YUMM1.7P cells", "assay": "Immunoblotting for P-ERK1/2 after vemurafenib", "type": "cell-based, mouse", "conditions": "vemurafenib 5 μM, immunoblot, Figure S1C"}, "[4]": {"test_system": "P-ERK1/2 (Thr202/Tyr204) in YUMM1.7R cells", "assay": "Immunoblotting for P-ERK1/2 after vemurafenib", "type": "cell-based, mouse", "conditions": "vemurafenib 5 μM; YUMM1.7R condition 1; immunoblot; Figure S1C"}, "[5]": {"test_system": "YUMM1.7P-derived tumors", "assay": "Syngeneic mouse melanoma model, tumor growth", "type": "in vivo, C57BL/6 mice", "conditions": "20 mg/kg i.p. daily; n = 6 mice/group; Figure 1A", "outline": "(§1)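 Tumors were established in C57BL/6 mice (6–8 weeks) by s.c. injection of 3 × 10⁵ YUMM1.7P or YUMM1.7R cells. Daily i.p. vehicle or vemurafenib was given at 20 mg/kg. Tumor size was monitored, n = 6 mice/group, as means ± SEM with two-way ANOVA and Tukey's post hoc test. Mice with tumors >1,500 mm³ were euthanized.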"}, "[6]": {"test_system": "YUMM1.7R-derived tumors", "assay": "Syngeneic mouse melanoma model, tumor growth and survival", "type": "in vivo, C57BL/6 mice", "conditions": "20 mg/kg i.p. daily; n = 6 mice/group; Figure 1A", "outline": "as §1"}, "[7]": {"test_system": "TME of YUMM1.7P-derived tumors", "assay": "Flow cytometry of tumor-infiltrating immune cells", "type": "in vivo, C57BL/6 mice", "conditions": "VEM 20 mg/kg i.p. daily, n = 6", "outline": "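C57BL/6 mice (6–8 weeks) received 3 × 10⁵ YUMM1.7P cells s.c. Vehicle or vemurafenib was given at 20 mg/kg i.p. daily. Tumors were harvested and dissociated to single cells. Dead cells were excluded with fixable viability dye eFluor 506. Populations were gated as frequencies among live/dead⁻CD45⁺ cells: MDSCs CD45⁺CD11b⁺Gr1⁺, TAMs CD45⁺Gr1⁻CD11b⁺F4/80⁺, CD8⁺ T cells CD45⁺CD3⁺CD8⁺. n = 6 mice/group, means ± SEM.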"}, "[8]": {"test_system": "TME of YUMM1.7R-derived tumors", "assay": "Flow cytometry of tumor-infiltrating immune cells", "type": "in vivo, C57BL/6 mice", "conditions": "VEM 20 mg/kg i.p. daily, n = 6"}}, "note": "Where two headings read alike, the source gives them in different places."}
{"smiles": "CCCS(=O)(=O)Nc1ccc(F)c(C(=O)c2c[nH]c3ncc(-c4ccc(Cl)cc4)cc23)c1F", "note": "[vemurafenib]", "values": [{"measurement": "IC50", "setting": "[1]", "value": 3.12, "unit": "µM"}, {"measurement": "IC50", "setting": "[2]; read-out: IC50, YUMM1.7R (condition 1)", "value": 10.4, "unit": "µM"}, {"measurement": "IC50", "setting": "[2]; read-out: IC50, YUMM1.7R (condition 2)", "value": 9.48, "unit": "µM"}, {"measurement": "ERK phosphorylation", "setting": "[3]", "value": "considerable reduction"}, {"measurement": "ERK phosphorylation", "setting": "[4]", "value": "this reduction was dramatically suppressed"}, {"measurement": "inhibition of tumor growth", "setting": "[5]", "value": "highly sensitive"}, {"measurement": "tumor growth", "setting": "[6]", "value": "unaffected"}, {"measurement": "frequency of CD8+ T cells", "setting": "[7]; CD45+CD3+CD8+, Figure 1D", "value": "increased"}, {"measurement": "frequency of MDSCs", "setting": "[7]; CD45+CD11b+Gr1+, Figure 1B", "value": "significant decrease"}, {"measurement": "frequency of TAMs", "setting": "[7]; CD45+Gr1-CD11b+F4/80+, Figure 1C", "value": "significant decrease"}, {"measurement": "frequency of CD3+CD4+ T cells", "setting": "[7]; Figure S3", "value": "No significant change"}, {"measurement": "frequency of MDSCs", "setting": "[8]; Figure 1B", "value": "reduction"}, {"measurement": "frequency of TAMs", "setting": "[8]; Figure 1C", "value": "reduction"}, {"measurement": "frequency of CD8+ T cells", "setting": "[8]; Figure 1D", "value": "failed to increase"}, {"measurement": "frequency of CD3+CD4+ T cells", "setting": "[8]; Figure S3", "value": "No significant change"}]}
